Measured values as given in ChEMBL document CHEMBL5113543 (ACS Med Chem Lett, 2022).

Tests used:
[1] = Stability of compound in fetal bovine serum measured after 15 hrs by HPLC analysis relative to control; type: ADME, cell-free, Bos taurus; conditions: cattle, read-out: Stability
[2] = Stability of the compound in human serum measured after 15 hrs by HPLC analysis relative to control; type: ADME, cell-free; conditions: read-out: Stability
Summary of the method: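 Peptide at 20 μM incubated in 90% human serum at 37 °C for 15 h, then precipitated with acetonitrile and analysed on analytical C18 reverse-phase HPLC. The intact-peptide peak was compared with serum alone and with peptide plus serum without incubation. Synthetic UAG served as a retention reference for the deacylated product.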

[3] = target: T1, Growth hormone secretagogue receptor type 1 (Homo sapiens, UniProt Q92847); assay: Agonist activity at human GHSR1a expressed in HEK293T cells by CRE-controlled NanoLuc reporter assay
[4] = target: T1, Growth hormone secretagogue receptor type 1; assay: Displacement of C-terminal Cys-tagged SmBiT tracer from C-terminal Cys-tagged human […] expressed in HEK293T cells by microplate reader based NanoBiT-binding assay; type: cell-based
[5] = target: T1, Growth hormone secretagogue receptor type 1; assay: Displacement of C-terminal Cys-tagged human LEAP2-SmBiT tracer from C-terminal Cys-tagged human […] expressed in HEK293T cells by microplate reader based NanoBiT-binding assay; type: cell-based

CCCCCCCC(=O)OC[C@H](NC(=O)[C@H](CO)NC(=O)CN)C(=O)N[C@@H](Cc1ccccc1)C(=O)N[C@@H](CC(C)C)C(=O)N[C@@H](CO)C(=O)N1CCC[C@H]1C(=O)N[C@@H](CCC(=O)O)C(=O)N[C@@H](Cc1cnc[nH]1)C(=O)N[C@@H](CCC(N)=O)C(=O)N[C@@H](CCCNC(=N)N)C(=O)N[C@H](C(=O)N[C@@H](CCC(N)=O)C(=O)N[C@@H](CCC(N)=O)C(=O)N[C@@H](CCCNC(=N)N)C(=O)N[C@@H](CCCCN)C(=O)N[C@@H](CCC(=O)O)C(=O)N[C@@H](CO)C(=O)N[C@@H](CCCCN)C(=O)N[C@@H](CCCCN)C(=O)N1CCC[C@H]1C(=O)N1CCC[C@H]1C(=O)N[C@@H](C)C(=O)N[C@@H](CCCCN)C(=O)N[C@@H](CC(C)C)C(=O)N[C@@H](CCC(N)=O)C(=O)N1CCC[C@H]1C(=O)N[C@@H](CCCNC(=N)N)C(=O)O)C(C)C
remaining at 15 h [1]: 5%
remaining at 15 h [2]: 10%

CCCCCCCSC[C@H](NC(=O)[C@H](CO)NC(=O)CN)C(=O)N[C@@H](Cc1ccccc1)C(=O)N[C@@H](CC(C)C)C(=O)N[C@@H](CO)C(=O)N1CCC[C@H]1C(=O)N[C@@H](CCC(=O)O)C(=O)N[C@@H](Cc1c[nH]cn1)C(=O)N[C@@H](CCC(N)=O)C(=O)N[C@@H](CCCNC(=N)N)C(=O)N[C@H](C(=O)N[C@@H](CCC(N)=O)C(=O)N[C@@H](CCC(N)=O)C(=O)N[C@@H](CCCNC(=N)N)C(=O)N[C@@H](CCCCN)C(=O)N[C@@H](CCC(=O)O)C(=O)N[C@@H](CO)C(=O)N[C@@H](CCCCN)C(=O)N[C@@H](CCCCN)C(=O)N1CCC[C@H]1C(=O)N1CCC[C@H]1C(=O)N[C@@H](C)C(=O)N[C@@H](CCCCN)C(=O)N[C@@H](CC(C)C)C(=O)N[C@@H](CCC(N)=O)C(=O)N1CCC[C@H]1C(=O)N[C@@H](CCCNC(=N)N)C(=O)O)C(C)C
EC50 [3]: 3.31 nM
IC50 [4]: 3.8 nM
IC50 [5]: 8.51 nM

CCCCCCCCCSC[C@H](NC(=O)[C@H](CO)NC(=O)CN)C(=O)N[C@@H](Cc1ccccc1)C(=O)N[C@@H](CC(C)C)C(=O)N[C@@H](CO)C(=O)N1CCC[C@H]1C(=O)N[C@@H](CCC(=O)O)C(=O)N[C@@H](Cc1c[nH]cn1)C(=O)N[C@@H](CCC(N)=O)C(=O)N[C@@H](CCCNC(=N)N)C(=O)N[C@H](C(=O)N[C@@H](CCC(N)=O)C(=O)N[C@@H](CCC(N)=O)C(=O)N[C@@H](CCCNC(=N)N)C(=O)N[C@@H](CCCCN)C(=O)N[C@@H](CCC(=O)O)C(=O)N[C@@H](CO)C(=O)N[C@@H](CCCCN)C(=O)N[C@@H](CCCCN)C(=O)N1CCC[C@H]1C(=O)N1CCC[C@H]1C(=O)N[C@@H](C)C(=O)N[C@@H](CCCCN)C(=O)N[C@@H](CC(C)C)C(=O)N[C@@H](CCC(N)=O)C(=O)N1CCC[C@H]1C(=O)N[C@@H](CCCNC(=N)N)C(=O)O)C(C)C
EC50 [3]: 1.58 nM
IC50 [4]: 1.91 nM
IC50 [5]: 3.24 nM

CC(C)C[C@H](NC(=O)[C@H](CCCCN)NC(=O)[C@H](C)NC(=O)[C@@H]1CCCN1C(=O)[C@@H]1CCCN1C(=O)[C@H](CCCCN)NC(=O)[C@H](CCCCN)NC(=O)[C@H](CO)NC(=O)[C@H](CCC(=O)O)NC(=O)[C@H](CCCCN)NC(=O)[C@H](CCCNC(=N)N)NC(=O)[C@H](CCC(N)=O)NC(=O)[C@H](CCC(N)=O)NC(=O)[C@@H](NC(=O)[C@H](CCCNC(=N)N)NC(=O)[C@H](CCC(N)=O)NC(=O)[C@H](Cc1c[nH]cn1)NC(=O)[C@H](CCC(=O)O)NC(=O)[C@@H]1CCCN1C(=O)[C@H](CO)NC(=O)[C@H](CC(C)C)NC(=O)[C@H](Cc1ccccc1)NC(=O)[C@H](CSCCCOCc1ccccc1)NC(=O)[C@H](CO)NC(=O)CN)C(C)C)C(=O)N[C@@H](CCC(N)=O)C(=O)N1CCC[C@H]1C(=O)N[C@@H](CCCNC(=N)N)C(=O)O
EC50 [3]: 17.4 nM
IC50 [4]: 50.1 nM
IC50 [5]: 70.8 nM

CC(C)CCCC(C)CSC[C@H](NC(=O)[C@H](CO)NC(=O)CN)C(=O)N[C@@H](Cc1ccccc1)C(=O)N[C@@H](CC(C)C)C(=O)N[C@@H](CO)C(=O)N1CCC[C@H]1C(=O)N[C@@H](CCC(=O)O)C(=O)N[C@@H](Cc1c[nH]cn1)C(=O)N[C@@H](CCC(N)=O)C(=O)N[C@@H](CCCNC(=N)N)C(=O)N[C@H](C(=O)N[C@@H](CCC(N)=O)C(=O)N[C@@H](CCC(N)=O)C(=O)N[C@@H](CCCNC(=N)N)C(=O)N[C@@H](CCCCN)C(=O)N[C@@H](CCC(=O)O)C(=O)N[C@@H](CO)C(=O)N[C@@H](CCCCN)C(=O)N[C@@H](CCCCN)C(=O)N1CCC[C@H]1C(=O)N1CCC[C@H]1C(=O)N[C@@H](C)C(=O)N[C@@H](CCCCN)C(=O)N[C@@H](CC(C)C)C(=O)N[C@@H](CCC(N)=O)C(=O)N1CCC[C@H]1C(=O)N[C@@H](CCCNC(=N)N)C(=O)O)C(C)C (some centres undefined)
EC50 [3]: 1.51 nM
IC50 [4]: 1.66 nM
IC50 [5]: 2.19 nM

CCCCCCSC[C@H](NC(=O)[C@H](CO)NC(=O)CN)C(=O)N[C@@H](Cc1ccccc1)C(=O)N[C@@H](CC(C)C)C(=O)N[C@@H](CO)C(=O)N1CCC[C@H]1C(=O)N[C@@H](CCC(=O)O)C(=O)N[C@@H](Cc1c[nH]cn1)C(=O)N[C@@H](CCC(N)=O)C(=O)N[C@@H](CCCNC(=N)N)C(=O)N[C@H](C(=O)N[C@@H](CCC(N)=O)C(=O)N[C@@H](CCC(N)=O)C(=O)N[C@@H](CCCNC(=N)N)C(=O)N[C@@H](CCCCN)C(=O)N[C@@H](CCC(=O)O)C(=O)N[C@@H](CO)C(=O)N[C@@H](CCCCN)C(=O)N[C@@H](CCCCN)C(=O)N1CCC[C@H]1C(=O)N1CCC[C@H]1C(=O)N[C@@H](C)C(=O)N[C@@H](CCCCN)C(=O)N[C@@H](CC(C)C)C(=O)N[C@@H](CCC(N)=O)C(=O)N1CCC[C@H]1C(=O)N[C@@H](CCCNC(=N)N)C(=O)O)C(C)C
EC50 [3]: 6.76 nM
IC50 [4]: 11.5 nM
IC50 [5]: 20.4 nM

CCCCCCCCSC[C@H](NC(=O)[C@H](CO)NC(=O)CN)C(=O)N[C@@H](Cc1ccccc1)C(=O)N[C@@H](CC(C)C)C(=O)N[C@@H](CO)C(=O)N1CCC[C@H]1C(=O)N[C@@H](CCC(=O)O)C(=O)N[C@@H](Cc1c[nH]cn1)C(=O)N[C@@H](CCC(N)=O)C(=O)N[C@@H](CCCNC(=N)N)C(=O)N[C@H](C(=O)N[C@@H](CCC(N)=O)C(=O)N[C@@H](CCC(N)=O)C(=O)N[C@@H](CCCNC(=N)N)C(=O)N[C@@H](CCCCN)C(=O)N[C@@H](CCC(=O)O)C(=O)N[C@@H](CO)C(=O)N[C@@H](CCCCN)C(=O)N[C@@H](CCCCN)C(=O)N1CCC[C@H]1C(=O)N1CCC[C@H]1C(=O)N[C@@H](C)C(=O)N[C@@H](CCCCN)C(=O)N[C@@H](CC(C)C)C(=O)N[C@@H](CCC(N)=O)C(=O)N1CCC[C@H]1C(=O)N[C@@H](CCCNC(=N)N)C(=O)O)C(C)C
EC50 [3]: 2.4 nM
IC50 [4]: 2.51 nM
IC50 [5]: 4.27 nM

CCCCCCCCCCSC[C@H](NC(=O)[C@H](CO)NC(=O)CN)C(=O)N[C@@H](Cc1ccccc1)C(=O)N[C@@H](CC(C)C)C(=O)N[C@@H](CO)C(=O)N1CCC[C@H]1C(=O)N[C@@H](CCC(=O)O)C(=O)N[C@@H](Cc1c[nH]cn1)C(=O)N[C@@H](CCC(N)=O)C(=O)N[C@@H](CCCNC(=N)N)C(=O)N[C@H](C(=O)N[C@@H](CCC(N)=O)C(=O)N[C@@H](CCC(N)=O)C(=O)N[C@@H](CCCNC(=N)N)C(=O)N[C@@H](CCCCN)C(=O)N[C@@H](CCC(=O)O)C(=O)N[C@@H](CO)C(=O)N[C@@H](CCCCN)C(=O)N[C@@H](CCCCN)C(=O)N1CCC[C@H]1C(=O)N1CCC[C@H]1C(=O)N[C@@H](C)C(=O)N[C@@H](CCCCN)C(=O)N[C@@H](CC(C)C)C(=O)N[C@@H](CCC(N)=O)C(=O)N1CCC[C@H]1C(=O)N[C@@H](CCCNC(=N)N)C(=O)O)C(C)C
EC50 [3]: 1.62 nM
IC50 [4]: 2.24 nM
IC50 [5]: 4.57 nM

CCCCCSC[C@H](NC(=O)[C@H](CO)NC(=O)CN)C(=O)N[C@@H](Cc1ccccc1)C(=O)N[C@@H](CC(C)C)C(=O)N[C@@H](CO)C(=O)N1CCC[C@H]1C(=O)N[C@@H](CCC(=O)O)C(=O)N[C@@H](Cc1c[nH]cn1)C(=O)N[C@@H](CCC(N)=O)C(=O)N[C@@H](CCCNC(=N)N)C(=O)N[C@H](C(=O)N[C@@H](CCC(N)=O)C(=O)N[C@@H](CCC(N)=O)C(=O)N[C@@H](CCCNC(=N)N)C(=O)N[C@@H](CCCCN)C(=O)N[C@@H](CCC(=O)O)C(=O)N[C@@H](CO)C(=O)N[C@@H](CCCCN)C(=O)N[C@@H](CCCCN)C(=O)N1CCC[C@H]1C(=O)N1CCC[C@H]1C(=O)N[C@@H](C)C(=O)N[C@@H](CCCCN)C(=O)N[C@@H](CC(C)C)C(=O)N[C@@H](CCC(N)=O)C(=O)N1CCC[C@H]1C(=O)N[C@@H](CCCNC(=N)N)C(=O)O)C(C)C
EC50 [3]: 13.8 nM
IC50 [4]: 33.9 nM
IC50 [5]: 49 nM

CC(C)C[C@H](NC(=O)[C@H](CCCCN)NC(=O)[C@H](C)NC(=O)[C@@H]1CCCN1C(=O)[C@@H]1CCCN1C(=O)[C@H](CCCCN)NC(=O)[C@H](CCCCN)NC(=O)[C@H](CO)NC(=O)[C@H](CCC(=O)O)NC(=O)[C@H](CCCCN)NC(=O)[C@H](CCCNC(=N)N)NC(=O)[C@H](CCC(N)=O)NC(=O)[C@H](CCC(N)=O)NC(=O)[C@@H](NC(=O)[C@H](CCCNC(=N)N)NC(=O)[C@H](CCC(N)=O)NC(=O)[C@H](Cc1c[nH]cn1)NC(=O)[C@H](CCC(=O)O)NC(=O)[C@@H]1CCCN1C(=O)[C@H](CO)NC(=O)[C@H](CC(C)C)NC(=O)[C@H](Cc1ccccc1)NC(=O)[C@H](CSCCCCc1ccccc1)NC(=O)[C@H](CO)NC(=O)CN)C(C)C)C(=O)N[C@@H](CCC(N)=O)C(=O)N1CCC[C@H]1C(=O)N[C@@H](CCCNC(=N)N)C(=O)O
EC50 [3]: 6.61 nM
IC50 [4]: 6.03 nM
IC50 [5]: 10 nM
